ChEMBL document CHEMBL1136700, “Identification of a broad-spectrum azasordarin with improved pharmacokinetic properties” (Bioorg Med Chem Lett, 2003)
≈ marks a conversion by molar mass, not a printed value.

Key:
Format in all cases: functional
[1] = system: Candida albicans; experiment: Minimum inhibitory concentration (MIC) to Candida albicans after 48 hr
Method in brief: (§1)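 Antifungal susceptibility read visually; MIC taken as lowest drug concentration giving 90–100% inhibition of visible growth relative to drug-free controls, read over 48 h, or after 24 h where footnoted. Organisms: C. parapsilosis, C. albicans, Cryptococcus neoformans, C. glabrata, Aspergillus fumigatus, Aspergillus flavus.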

[2] = system: Aspergillus fumigatus; experiment: Minimum inhibitory concentration (MIC) to Aspergillus fumigatus after 48 hr; settings: Aspergillus fumigatus, 48 h; read-out: MIC; method in brief: as §1
[3] = system: Aspergillus flavus; experiment: Minimum inhibitory concentration (MIC) against Aspergillus flavus after 24 hours; settings: Aspergillus flavus, 24 h; read-out: MIC; method in brief: as §1
[4] = system: Candida parapsilosis; experiment: Minimum inhibitory concentration (MIC) to Candida parapsilosis after 48 hr; settings: Lodderomyces parapsilosis, 48 h; read-out: MIC; method in brief: as §1
[5] = system: Nakaseomyces glabratus; experiment: Minimum inhibitory concentration (MIC) to Candida glabrata after 48 hours; settings: Nakaseomyces glabratus, 48 h; read-out: MIC; method in brief: as §1
[6] = system: Cryptococcus neoformans; experiment: Minimum inhibitory concentration against Cryptococcus neoformans after 48 hours; method in brief: as §1

Row | SMILES | MIC [1] | MIC [2] | MIC [3] | MIC [4] | MIC [5] | MIC [6]
1 | C=C(Cl)CN1C[C@H](OCC23C[C@@H]4[C@H](C)CC[C@H]4C4(C=O)CC2C=C(C(C)C)[C@@]34C(=O)O)O[C@@H]2CCC[C@H]21 | < 0.06 µg/mL | 64 µg/mL (≈ 120 µM) | 4 µg/mL (≈ 7.52 µM) | 4 µg/mL (≈ 7.52 µM) | 0.125 µg/mL (≈ 0.235 µM) | 0.25 µg/mL (≈ 0.47 µM)
2 | C=C(Cl)CON1C[C@H](OCC23C[C@@H]4[C@H](C)CC[C@H]4C4(C=O)CC2C=C(C(C)C)[C@@]34C(=O)O)OC[C@H]1C | 0.125 µg/mL (≈ 0.239 µM) | > 128 µg/mL | > 128 µg/mL | > 128 µg/mL | 2 µg/mL (≈ 3.83 µM) | 1 µg/mL (≈ 1.92 µM)
3 | CC(C)C1=CC2CC3(C=O)[C@@H]4CC[C@@H](C)[C@H]4CC2(CO[C@H]2CN(c4ccc(Cl)s4)[C@H](C)CO2)[C@]13C(=O)O | < 0.06 µg/mL | > 128 µg/mL | > 128 µg/mL | > 128 µg/mL | 0.125 µg/mL (≈ 0.228 µM) | 2 µg/mL (≈ 3.65 µM)
4 | C=C(Br)CN1C[C@H](OCC23C[C@@H]4[C@H](C)CC[C@H]4C4(C=O)CC2C=C(C(C)C)[C@@]34C(=O)O)OC[C@H]1C | < 0.06 µg/mL | 128 µg/mL (≈ 233 µM) | 4 µg/mL (≈ 7.27 µM) | 4 µg/mL (≈ 7.27 µM) | 0.125 µg/mL (≈ 0.227 µM) | < 0.06 µg/mL
5 | CC(C)C1=CC2CC3(C=O)[C@@H]4CC[C@@H](C)[C@H]4CC2(CO[C@H]2CN[C@H](C)CO2)[C@]13C(=O)O | 8 µg/mL (≈ 18.5 µM) | > 128 µg/mL | > 128 µg/mL | > 128 µg/mL | 64 µg/mL (≈ 148 µM) | > 128 µg/mL
6 | CC(C)C1=CC2CC3(C=O)[C@@H]4CC[C@@H](C)[C@H]4CC2(CO[C@H]2CN(Cc4ccccc4Cl)[C@H](C)CO2)[C@]13C(=O)O | < 0.06 µg/mL | > 128 µg/mL | > 128 µg/mL | > 128 µg/mL | 1 µg/mL (≈ 1.8 µM) | 4 µg/mL (≈ 7.19 µM)
7 | CC(C)C1=CC2CC3(C=O)[C@@H]4CC[C@@H](C)[C@H]4CC2(CO[C@H]2CN(CC=C(F)F)[C@H](C)CO2)[C@]13C(=O)O | 0.125 µg/mL (≈ 0.246 µM) | > 128 µg/mL | > 128 µg/mL | 64 µg/mL (≈ 126 µM) | 1 µg/mL (≈ 1.97 µM) | 64 µg/mL (≈ 126 µM)
8 | C=CC(=O)N1C[C@H](OCC23C[C@@H]4[C@H](C)CC[C@H]4C4(C=O)CC2C=C(C(C)C)[C@@]34C(=O)O)OC[C@H]1C | 8 µg/mL (≈ 16.5 µM) | > 128 µg/mL | > 128 µg/mL | > 128 µg/mL | 64 µg/mL (≈ 132 µM) | 128 µg/mL (≈ 264 µM)

Next, values leading:

Row | MIC [1] | MIC [2] | MIC [3] | MIC [4] | MIC [5] | MIC [6] | SMILES
9 | < 0.008 µg/mL | 8 µg/mL (≈ 14.6 µM) | 0.125 µg/mL (≈ 0.229 µM) | 0.5 µg/mL (≈ 0.916 µM) | 0.015 µg/mL (≈ 0.0275 µM) | < 0.008 µg/mL | C=C(Cl)CN1C[C@H](OCC23C[C@@H]4[C@H](C)CC[C@H]4C4(C=O)CC2C=C(C(C)C)[C@@]34C(=O)O)OCC12CCCC2
10 | < 0.06 µg/mL | > 128 µg/mL | > 128 µg/mL | > 128 µg/mL | 1 µg/mL (≈ 1.79 µM) | > 128 µg/mL | C=C(Cl)CN1C[C@H](OCC23C[C@@H]4[C@H](C)CC[C@H]4C4(C=O)CC2C=C(C(C)C)[C@@]34C(=O)O)OC[C@H]1C(F)(F)F
11 | 32 µg/mL (≈ 59.7 µM) | > 128 µg/mL | > 128 µg/mL | > 128 µg/mL | 128 µg/mL (≈ 239 µM) | > 128 µg/mL | CC(C)C1=CC2CC3(C=O)[C@@H]4CC[C@@H](C)[C@H]4CC2(CO[C@H]2CN(S(=O)(=O)C4CC4)[C@H](C)CO2)[C@]13C(=O)O
12 | 0.125 µg/mL (≈ 0.265 µM) | > 128 µg/mL | > 128 µg/mL | 64 µg/mL (≈ 136 µM) | 0.25 µg/mL (≈ 0.53 µM) | 128 µg/mL (≈ 271 µM) | C=CCN1C[C@H](OCC23C[C@@H]4[C@H](C)CC[C@H]4C4(C=O)CC2C=C(C(C)C)[C@@]34C(=O)O)OC[C@H]1C
13 | 0.5 µg/mL (≈ 0.958 µM) | > 128 µg/mL | > 128 µg/mL | 128 µg/mL (≈ 245 µM) | 1 µg/mL (≈ 1.92 µM) | 2 µg/mL (≈ 3.83 µM) | C=C(Cl)CN1C[C@H](OCC23C[C@@H]4[C@H](C)CC[C@H]4C4(C=O)CC2C=C(C(C)C)[C@@]34C(=O)O)OC[C@H]1CO
14 | < 0.06 µg/mL | > 128 µg/mL | > 128 µg/mL | 32 µg/mL (≈ 59.2 µM) | < 0.06 µg/mL | 16 µg/mL (≈ 29.6 µM) | CC(C)C1=CC2CC3(C=O)[C@@H]4CC[C@@H](C)[C@H]4CC2(CO[C@H]2CN(CC=C(Cl)Cl)[C@H](C)CO2)[C@]13C(=O)O
